# Measurements: ChEMBL document CHEMBL1955770, “Inhibition of S/G2 phase CDK4 reduces mitotic fidelity” (J Biol Chem, 2006)
# Columns and labels:
# [1] = target: Dual specificity protein kinase TTK (Homo sapiens) (UniProt P33981); experiment: Inhibition of TTK at 1 uM
# [2] = target: Aurora kinase C (Homo sapiens) (UniProt Q9UQB9); experiment: Inhibition of AURKC at 1 uM
# Procedure, shortened: (§1)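 Competition binding screen across a kinase panel with compound at 1 μM. Read-out is % competition. Kinases not hit at this concentration were scored '<50'. No Kd was determined for hits.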
# [3] = target: Leukocyte tyrosine kinase receptor (Homo sapiens) (UniProt P29376); experiment: Inhibition of LTK at 1 uM
# [4] = target: Tyrosine-protein kinase Yes (Homo sapiens) (UniProt P07947); experiment: Inhibition of YES at 1 uM
# [5] = target: Proto-oncogene tyrosine-protein kinase Src (Homo sapiens, UniProt P12931); experiment: Inhibition of SRC at 1 uM
# [6] = target: Mitogen-activated protein kinase 8 (Homo sapiens) (UniProt P45983); experiment: Inhibition of JNK1 at 1 uM
# [7] = target: Cytoplasmic tyrosine-protein kinase BMX (Homo sapiens) (UniProt P51813); experiment: Inhibition of BMX at 1 uM; procedure, shortened: as §1
# [8] = target: Mitogen-activated protein kinase 11 (Homo sapiens) (UniProt Q15759); experiment: Inhibition of p38-beta at 1 uM
# [9] = target: Ephrin type-A receptor 6 (Homo sapiens) (UniProt Q9UF33); experiment: Inhibition of EPHA6 at 1 uM
# [10] = target: Calcium/calmodulin-dependent protein kinase type 1D (Homo sapiens) (UniProt Q8IU85); experiment: Inhibition of CAMK1D at 1 uM; procedure, shortened: as §1
# [11] = target: Tyrosine-protein kinase JAK1 (Homo sapiens) (UniProt P23458); experiment: Inhibition of JAK1(Kin.Dom.1) at 1 uM
# [12] = target: Dual specificity protein kinase CLK2 (Homo sapiens) (UniProt P49760); experiment: Inhibition of CLK2 at 1 uM
# [13] = target: Ephrin type-A receptor 5 (Homo sapiens) (UniProt P54756); experiment: Inhibition of EPHA5 at 1 uM
# [14] = target: Serine/threonine-protein kinase PAK 1 (Homo sapiens) (UniProt Q13153); experiment: Inhibition of PAK1 at 1 uM
# [15] = target: Dual specificity protein kinase CLK3 (Homo sapiens) (UniProt P49761); experiment: Inhibition of CLK3 at 1 uM
# [16] = target: Mitogen-activated protein kinase kinase kinase kinase 5 (Homo sapiens) (UniProt Q9Y4K4); experiment: Inhibition of MAP4K5 at 1 uM
# [17] = target: Ribosomal protein S6 kinase alpha-3 (Homo sapiens) (UniProt P51812); experiment: Inhibition of RPS6KA3 Kin.Dom.1 at 1 uM
# [18] = target: Ephrin type-A receptor 2 (Homo sapiens) (UniProt P29317); experiment: Inhibition of EPHA2 at 1 uM
# [19] = target: High affinity nerve growth factor receptor (Homo sapiens) (UniProt P04629); experiment: Inhibition of TRKA at 1 uM
# [20] = target: Platelet-derived growth factor receptor beta (Homo sapiens) (UniProt P09619); experiment: Inhibition of PDGFRB at 1 uM
# [21] = target: TRAF2 and NCK-interacting protein kinase (Homo sapiens) (UniProt Q9UKE5); experiment: Inhibition of TNIK at 1 uM
# [22] = target: Serine/threonine-protein kinase 3 (Homo sapiens) (UniProt Q13188); experiment: Inhibition of STK3 at 1 uM
# [23] = target: STE20-like serine/threonine-protein kinase (Homo sapiens) (UniProt Q9H2G2); experiment: Inhibition of SLK at 1 uM
# [24] = target: Calcium/calmodulin-dependent protein kinase type II subunit alpha (Homo sapiens) (UniProt Q9UQM7); experiment: Inhibition of CAMK2A at 1 uM; procedure, shortened: as §1
# [25] = target: Receptor tyrosine-protein kinase erbB-4 (Homo sapiens) (UniProt Q15303); experiment: Inhibition of ERBB4 at 1 uM
# [26] = target: Tyrosine-protein kinase ABL1 (Homo sapiens) (UniProt P00519); experiment: Inhibition of ABL1 at 1 uM
# [27] = target: Insulin-like growth factor 1 receptor (Homo sapiens, UniProt P08069); experiment: Inhibition of IGF1R at 1 uM
# [28] = target: Receptor-interacting serine/threonine-protein kinase 2 (Homo sapiens) (UniProt O43353); experiment: Inhibition of RIPK2 at 1 uM
# [29] = target: Angiopoietin-1 receptor (Homo sapiens) (UniProt Q02763); experiment: Inhibition of TIE2 at 1 uM
# [30] = target: Tyrosine-protein kinase Lck (Homo sapiens, UniProt P06239); experiment: Inhibition of LCK at 1 uM
# [31] = target: Serine/threonine-protein kinase Nek6 (Homo sapiens) (UniProt Q9HC98); experiment: Inhibition of NEK6 at 1 uM
# [32] = target: Tyrosine-protein kinase SYK (Homo sapiens) (UniProt P43405); experiment: Inhibition of SYK at 1 uM
# [33] = target: RAC-alpha serine/threonine-protein kinase (Homo sapiens) (UniProt P31749); experiment: Inhibition of AKT1 at 1 uM; procedure, shortened: as §1
# [34] = target: Serine/threonine-protein kinase Nek2 (Homo sapiens) (UniProt P51955); experiment: Inhibition of NEK2 at 1 uM
# [35] = target: Ephrin type-B receptor 1 (Homo sapiens) (UniProt P54762); experiment: Inhibition of EPHB1 at 1 uM
# [36] = target: Serine/threonine-protein kinase B-raf (Homo sapiens) (UniProt P15056); experiment: Inhibition of BRAF at 1 uM; procedure, shortened: as §1
# [37] = target: Focal adhesion kinase 1 (Homo sapiens) (UniProt Q05397); experiment: Inhibition of PTK2 at 1 uM
# [38] = target: RAF proto-oncogene serine/threonine-protein kinase (Homo sapiens) (UniProt P04049); experiment: Inhibition of RAF1 at 1 uM
# [39] = target: Serine/threonine-protein kinase MARK2 (Homo sapiens) (UniProt Q7KZI7); experiment: Inhibition of MARK2 at 1 uM
# [40] = target: Mitogen-activated protein kinase 9 (Homo sapiens) (UniProt P45984); experiment: Inhibition of JNK2 at 1 uM
# [41] = target: Vascular endothelial growth factor receptor 2 (Homo sapiens) (UniProt P35968); experiment: Inhibition of VEGFR2 at 1 uM
# [42] = target: Serine/threonine-protein kinase STK11 (Homo sapiens) (UniProt Q15831); experiment: Inhibition of STK11 at 1 uM
# Insulin receptor = Insulin receptor (Homo sapiens, UniProt P06213); experiment: Inhibition of INSR at 1 uM
# [43] = target: Serine/threonine-protein kinase 17A (Homo sapiens) (UniProt Q9UEE5); experiment: Inhibition of STK17A at 1 uM
# [44] = target: Tyrosine-protein kinase Fyn (Homo sapiens) (UniProt P06241); experiment: Inhibition of FYN at 1 uM
# [45] = target: Mitogen-activated protein kinase 1 (Homo sapiens) (UniProt P28482); experiment: Inhibition of ERK2 at 1 uM
# [46] = target: Serine/threonine-protein kinase PAK 3 (Homo sapiens) (UniProt O75914); experiment: Inhibition of PAK3 at 1 uM
# Chain of Ephrin type-A receptor 6 (Homo sapiens) (Q9UF33 whole entry): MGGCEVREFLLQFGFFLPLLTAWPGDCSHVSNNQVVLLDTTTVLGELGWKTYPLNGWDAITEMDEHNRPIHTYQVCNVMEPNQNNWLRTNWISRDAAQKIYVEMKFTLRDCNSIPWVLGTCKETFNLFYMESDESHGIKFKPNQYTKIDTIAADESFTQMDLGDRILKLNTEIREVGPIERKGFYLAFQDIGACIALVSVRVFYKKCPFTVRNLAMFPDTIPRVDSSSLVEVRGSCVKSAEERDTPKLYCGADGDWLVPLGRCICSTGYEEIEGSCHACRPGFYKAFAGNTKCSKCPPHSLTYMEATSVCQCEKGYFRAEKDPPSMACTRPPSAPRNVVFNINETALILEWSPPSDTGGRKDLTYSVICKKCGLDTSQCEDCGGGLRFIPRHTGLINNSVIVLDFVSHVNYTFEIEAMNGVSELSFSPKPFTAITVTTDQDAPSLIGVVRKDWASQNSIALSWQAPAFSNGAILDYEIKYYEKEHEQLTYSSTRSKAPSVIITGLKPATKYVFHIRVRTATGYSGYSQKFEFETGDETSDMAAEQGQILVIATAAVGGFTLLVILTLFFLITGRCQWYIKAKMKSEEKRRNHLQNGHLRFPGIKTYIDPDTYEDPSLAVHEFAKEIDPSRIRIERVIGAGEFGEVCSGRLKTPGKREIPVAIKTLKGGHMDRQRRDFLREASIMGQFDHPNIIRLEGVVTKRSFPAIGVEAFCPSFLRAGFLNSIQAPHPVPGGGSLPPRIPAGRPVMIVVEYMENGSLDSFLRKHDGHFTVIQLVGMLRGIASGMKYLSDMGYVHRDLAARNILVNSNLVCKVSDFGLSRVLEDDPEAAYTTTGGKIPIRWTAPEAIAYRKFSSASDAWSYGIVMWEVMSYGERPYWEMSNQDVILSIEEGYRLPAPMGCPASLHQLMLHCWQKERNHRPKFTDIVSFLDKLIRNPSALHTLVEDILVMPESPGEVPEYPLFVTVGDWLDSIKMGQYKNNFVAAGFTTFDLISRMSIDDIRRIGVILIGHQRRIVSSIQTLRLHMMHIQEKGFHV
# Chain of High affinity nerve growth factor receptor (Homo sapiens) (P04629 33-796 limits assumed): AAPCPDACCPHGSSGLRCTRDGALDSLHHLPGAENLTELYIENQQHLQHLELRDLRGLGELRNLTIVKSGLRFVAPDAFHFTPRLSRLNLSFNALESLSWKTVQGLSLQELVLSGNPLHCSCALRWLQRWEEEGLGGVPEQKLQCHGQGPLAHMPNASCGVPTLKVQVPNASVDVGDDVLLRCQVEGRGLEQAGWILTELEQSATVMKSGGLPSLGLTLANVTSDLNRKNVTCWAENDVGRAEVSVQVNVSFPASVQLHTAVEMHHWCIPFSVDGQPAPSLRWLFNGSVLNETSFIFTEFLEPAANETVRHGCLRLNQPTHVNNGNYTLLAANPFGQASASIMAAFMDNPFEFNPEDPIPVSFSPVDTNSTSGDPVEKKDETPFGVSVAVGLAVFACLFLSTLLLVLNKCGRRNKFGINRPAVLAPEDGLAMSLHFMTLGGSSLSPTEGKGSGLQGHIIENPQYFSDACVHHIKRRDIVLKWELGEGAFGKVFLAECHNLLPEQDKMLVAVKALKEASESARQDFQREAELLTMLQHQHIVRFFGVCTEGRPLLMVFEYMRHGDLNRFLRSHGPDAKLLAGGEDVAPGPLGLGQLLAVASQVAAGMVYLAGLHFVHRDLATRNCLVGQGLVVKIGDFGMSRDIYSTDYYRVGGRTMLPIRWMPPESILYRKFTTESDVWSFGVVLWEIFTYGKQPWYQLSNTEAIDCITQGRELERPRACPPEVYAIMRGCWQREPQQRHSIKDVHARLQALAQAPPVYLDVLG
# Chain of Mitogen-activated protein kinase 9 (Homo sapiens) (P45984 whole entry, looked up): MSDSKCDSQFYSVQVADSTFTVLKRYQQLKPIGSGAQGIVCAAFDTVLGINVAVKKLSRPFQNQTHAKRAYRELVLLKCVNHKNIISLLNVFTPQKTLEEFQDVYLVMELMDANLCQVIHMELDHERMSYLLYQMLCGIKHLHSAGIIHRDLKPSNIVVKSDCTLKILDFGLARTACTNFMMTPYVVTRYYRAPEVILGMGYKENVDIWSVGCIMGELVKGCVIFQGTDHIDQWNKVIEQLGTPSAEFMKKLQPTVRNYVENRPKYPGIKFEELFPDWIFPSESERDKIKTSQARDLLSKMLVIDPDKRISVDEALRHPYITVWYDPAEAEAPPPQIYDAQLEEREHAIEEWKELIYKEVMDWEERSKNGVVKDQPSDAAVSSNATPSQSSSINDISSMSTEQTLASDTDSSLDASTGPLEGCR
# Chain of Mitogen-activated protein kinase kinase kinase kinase 5 (Homo sapiens) (Q9Y4K4 whole entry, looked up): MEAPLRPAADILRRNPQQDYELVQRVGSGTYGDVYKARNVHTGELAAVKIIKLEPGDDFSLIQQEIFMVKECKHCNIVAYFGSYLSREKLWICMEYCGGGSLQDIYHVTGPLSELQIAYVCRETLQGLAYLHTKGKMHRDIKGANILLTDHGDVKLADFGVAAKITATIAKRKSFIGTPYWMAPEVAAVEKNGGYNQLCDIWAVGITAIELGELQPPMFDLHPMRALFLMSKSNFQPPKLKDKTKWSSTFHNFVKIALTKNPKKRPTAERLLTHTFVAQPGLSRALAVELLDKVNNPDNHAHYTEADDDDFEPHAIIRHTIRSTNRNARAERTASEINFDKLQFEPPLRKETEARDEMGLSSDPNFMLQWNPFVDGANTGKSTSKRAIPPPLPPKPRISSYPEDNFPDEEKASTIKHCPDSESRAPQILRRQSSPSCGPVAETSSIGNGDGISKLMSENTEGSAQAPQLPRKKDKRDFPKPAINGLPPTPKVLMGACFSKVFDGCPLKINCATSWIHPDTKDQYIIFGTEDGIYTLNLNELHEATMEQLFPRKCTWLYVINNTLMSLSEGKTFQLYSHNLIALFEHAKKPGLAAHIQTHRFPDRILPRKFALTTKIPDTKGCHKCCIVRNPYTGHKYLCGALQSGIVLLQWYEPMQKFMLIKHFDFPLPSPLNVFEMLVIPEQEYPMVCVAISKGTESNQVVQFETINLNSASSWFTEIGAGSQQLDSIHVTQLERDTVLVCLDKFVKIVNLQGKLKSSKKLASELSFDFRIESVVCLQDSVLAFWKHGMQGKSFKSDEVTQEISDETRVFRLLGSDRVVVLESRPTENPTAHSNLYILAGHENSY
# Chain of Insulin receptor (P06213 28-758 limits assumed): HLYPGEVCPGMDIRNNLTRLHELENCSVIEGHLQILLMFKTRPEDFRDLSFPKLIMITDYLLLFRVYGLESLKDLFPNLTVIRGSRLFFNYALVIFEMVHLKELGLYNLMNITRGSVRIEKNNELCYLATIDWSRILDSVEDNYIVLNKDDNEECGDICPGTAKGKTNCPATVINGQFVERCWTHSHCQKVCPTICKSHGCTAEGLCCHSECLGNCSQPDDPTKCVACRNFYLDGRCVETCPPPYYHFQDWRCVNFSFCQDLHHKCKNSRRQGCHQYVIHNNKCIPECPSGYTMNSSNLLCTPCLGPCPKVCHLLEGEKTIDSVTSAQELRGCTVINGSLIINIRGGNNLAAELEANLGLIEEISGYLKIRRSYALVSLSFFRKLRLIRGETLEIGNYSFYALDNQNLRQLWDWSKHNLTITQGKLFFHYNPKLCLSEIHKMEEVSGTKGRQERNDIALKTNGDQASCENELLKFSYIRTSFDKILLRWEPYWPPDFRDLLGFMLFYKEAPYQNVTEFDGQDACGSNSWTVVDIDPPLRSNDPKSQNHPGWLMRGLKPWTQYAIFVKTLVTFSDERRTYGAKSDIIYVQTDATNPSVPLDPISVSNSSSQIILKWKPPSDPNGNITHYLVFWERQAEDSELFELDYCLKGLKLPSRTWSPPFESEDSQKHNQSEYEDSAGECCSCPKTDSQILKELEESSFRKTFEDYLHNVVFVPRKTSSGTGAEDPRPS
# Chain of Insulin receptor (P06213 763-1382 limits assumed): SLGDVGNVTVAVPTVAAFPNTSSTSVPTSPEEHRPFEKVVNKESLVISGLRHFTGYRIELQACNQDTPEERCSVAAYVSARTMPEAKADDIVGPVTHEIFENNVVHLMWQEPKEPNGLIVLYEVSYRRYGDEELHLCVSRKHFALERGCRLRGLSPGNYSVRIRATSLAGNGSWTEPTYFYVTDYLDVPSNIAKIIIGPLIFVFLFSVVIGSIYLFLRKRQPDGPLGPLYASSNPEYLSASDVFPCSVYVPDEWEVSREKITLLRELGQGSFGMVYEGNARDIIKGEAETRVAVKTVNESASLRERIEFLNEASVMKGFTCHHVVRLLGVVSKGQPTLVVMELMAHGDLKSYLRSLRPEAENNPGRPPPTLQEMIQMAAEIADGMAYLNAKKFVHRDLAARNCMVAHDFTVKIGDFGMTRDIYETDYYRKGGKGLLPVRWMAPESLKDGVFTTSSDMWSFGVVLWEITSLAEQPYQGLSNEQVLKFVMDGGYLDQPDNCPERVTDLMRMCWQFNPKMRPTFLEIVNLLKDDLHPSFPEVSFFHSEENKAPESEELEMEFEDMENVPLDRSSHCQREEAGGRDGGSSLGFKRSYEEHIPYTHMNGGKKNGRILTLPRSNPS
# Chain of Serine/threonine-protein kinase Nek2 (Homo sapiens) (P51955 whole entry): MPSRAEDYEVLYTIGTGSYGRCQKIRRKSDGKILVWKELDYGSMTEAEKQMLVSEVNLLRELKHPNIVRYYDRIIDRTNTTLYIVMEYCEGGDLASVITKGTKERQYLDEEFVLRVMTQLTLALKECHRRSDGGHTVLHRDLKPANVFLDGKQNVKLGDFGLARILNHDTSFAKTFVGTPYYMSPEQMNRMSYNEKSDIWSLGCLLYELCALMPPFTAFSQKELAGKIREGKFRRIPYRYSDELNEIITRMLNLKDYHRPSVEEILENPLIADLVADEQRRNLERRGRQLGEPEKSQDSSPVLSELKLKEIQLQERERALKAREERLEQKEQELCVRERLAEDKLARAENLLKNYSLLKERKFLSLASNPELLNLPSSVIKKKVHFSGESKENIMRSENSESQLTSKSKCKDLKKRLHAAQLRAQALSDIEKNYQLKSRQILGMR
smiles,measurement,setting,value
CN1CCN(c2ccc(Nc3nc(N)c(C(=O)c4ccc5c(c4)OCCO5)s3)cc2)CC1,inhibition,[1],78%
same,inhibition,[2],< 50%
same,inhibition,[3],< 50%
same,inhibition,[4],< 50%
same,inhibition,[5],< 50%
same,inhibition,[6],< 50%
same,inhibition,[7],< 50%
same,inhibition,[8],< 50%
same,inhibition,[9],< 50%
same,inhibition,[10],< 50%
same,inhibition,[11],94%
same,inhibition,[12],100%
same,inhibition,[13],< 50%
same,inhibition,[14],< 50%
same,inhibition,[15],89%
same,inhibition,[16],< 50%
same,inhibition,[17],< 50%
same,inhibition,[18],< 50%
same,inhibition,[19],< 50%
same,inhibition,[20],< 50%
same,inhibition,[21],< 50%
same,inhibition,[22],< 50%
same,inhibition,[23],99%
same,inhibition,[24],< 50%
same,inhibition,[25],< 50%
same,inhibition,[26],< 50%
same,inhibition,[27],< 50%
same,inhibition,[28],< 50%
same,inhibition,[29],< 50%
same,inhibition,[30],< 50%
same,inhibition,[31],< 50%
same,inhibition,[32],< 50%
same,inhibition,[33],< 50%
same,inhibition,[34],< 50%
same,inhibition,[35],< 50%
same,inhibition,[36],< 50%
same,inhibition,[37],< 50%
same,inhibition,[38],< 50%
same,inhibition,[39],< 50%
same,inhibition,[40],< 50%
same,inhibition,[41],< 50%
same,inhibition,[42],< 50%
same,inhibition,Insulin receptor,< 50%
same,inhibition,[43],89%
same,inhibition,[44],< 50%
same,inhibition,[45],< 50%
same,inhibition,[46],< 50%
